Test results from ChEMBL document CHEMBL4152296, “Synthesis, biological evaluation and molecular modeling of novel azaspiro dihydrotriazines as influenza virus inhibitors targeting the host factor dihydrofolate reductase (DHFR)” (Eur J Med Chem, 2018).
pEC50: −log10 of the molar value. Calls of active or inactive are those of the source. The rule behind the calls is not given here.

Assays:
[1] = tested on: Human alphaherpesvirus 2; assay: Antiviral activity against Herpes simplex virus type 2 infected in human HEL299 cells assessed as inhibition of virus-induced cytopathic effect after 3 to 6 days by MTS assay; type: functional, organism-based
[2] = tested on: Influenza A virus; assay: Antiviral activity against Influenza A virus (A/Puerto Rico/8/34(H1N1)) infected in MDCK cells assessed as protection against virus-induced reduction in cell viability after 3 to 6 days by MTS assay; type: functional, organism-based; settings: A/Puerto Rico/8/1934(H1N1)
Summary of the method: (§1)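 MDCK cells seeded at 9000/well and infected one day later (semiconfluent) with 100 CCID50 virus. Medium was FCS-free Ultra MDCK with 2 μg/mL TPCK-trypsin. Serial five-fold compound dilutions (top 100 μM) were added with the virus, followed by 3–6 days at 35 °C. MTS read-out gave % protection versus virus and mock controls. EC50 was interpolated from semi-log curves; mean of two or three experiments.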

[3] = tested on: Yellow fever virus; assay: Antiviral activity against Yellow fever virus infected in African green monkey Vero cells assessed as inhibition of virus-induced cytopathic effect after 3 to 6 days by MTS assay; type: functional, organism-based
[4] = tested on: Influenza B virus; assay: Antiviral activity against Influenza B virus B/Ned/537/05 infected in MDCK cells assessed as protection against virus-induced reduction in cell viability after 3 to 6 days by MTS assay; type: functional, organism-based; settings: B/Ned/537/05, MDCK; summary of the method: as §1
[5] = tested on: Human coronavirus 229E; assay: Antiviral activity against Human coronavirus 229E infected in human HEL299 cells assessed as inhibition of virus-induced cytopathic effect after 3 to 6 days by MTS assay; type: functional, organism-based
[6] = tested on: Vero; assay: Cytotoxicity against African green monkey Vero cells assessed as reduction in cell viability measured after 3 to 6 days by MTS assay; type: cell-based; settings: chlorocebus sabaeus
[7] = tested on: Mammalian orthoreovirus 1; assay: Antiviral activity against Reovirus-1 infected in African green monkey Vero cells assessed as inhibition of virus-induced cytopathic effect after 3 to 6 days by MTS assay; type: functional, organism-based
[8] = tested on: Vaccinia virus; assay: Antiviral activity against Vaccinia virus infected in human HEL299 cells assessed as inhibition of virus-induced cytopathic effect after 3 to 6 days by MTS assay; type: functional, organism-based; settings: Orthopoxvirus vaccinia
[9] = tested on: Human alphaherpesvirus 1; assay: Antiviral activity against Herpes simplex virus type 1 infected in human HEL299 cells assessed as inhibition of virus-induced cytopathic effect after 3 to 6 days by MTS assay; type: functional, organism-based
[10] = tested on: Human respirovirus 3; assay: Antiviral activity against Parainfluenza virus 3 infected in African green monkey Vero cells assessed as inhibition of virus-induced cytopathic effect after 3 to 6 days by MTS assay; type: functional, organism-based
[11] = tested on: Vesicular stomatitis virus; assay: Antiviral activity against Vesicular stomatitis virus infected in human HEL299 cells assessed as inhibition of virus-induced cytopathic effect after 3 to 6 days by MTS assay; type: functional, organism-based
[12] = tested on: Human adenovirus 2; assay: Antiviral activity against Human adenovirus type 2 infected in human HEL299 cells assessed as inhibition of virus-induced cytopathic effect after 3 to 6 days by MTS assay; type: functional, organism-based
[13] = tested on: Human immunodeficiency virus; assay: Antiviral activity against HIV; type: functional, organism-based
[14] = tested on: Respiratory syncytial virus; assay: Antiviral activity against Respiratory syncytial virus Long infected in human HeLa cells assessed as inhibition of virus-induced cytopathic effect after 3 to 6 days by MTS based microscopy; type: functional, organism-based
[15] = tested on: Sindbis virus; assay: Antiviral activity against Sindbis virus infected in African green monkey Vero cells assessed as inhibition of virus-induced cytopathic effect after 3 to 6 days by MTS assay; type: functional, organism-based
[16] = tested on: Coxsackievirus B4; assay: Antiviral activity against Coxsackie B4 virus infected in human HeLa cells assessed as inhibition of virus-induced cytopathic effect after 3 to 6 days by MTS assay; type: functional, organism-based
[17] = Cytotoxicity against human HeLa cells assessed as alterations in normal cell morphology measured after 3 to 6 days by microscopic analysis; type: cell-based
Summary of the method: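 Mock-infected HeLa cultures in 2% FCS medium received serial five-fold dilutions […] for 3–6 days at 37 °C. MCC was the lowest concentration giving microscopically visible minimal change in cell morphology (rounding, shrinking, lysis).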

[18] = tested on: Punta Toro virus; assay: Antiviral activity against Punta Toro virus infected in African green monkey Vero cells assessed as inhibition of virus-induced cytopathic effect after 3 to 6 days by MTS assay; type: functional, organism-based
[19] = Cytotoxicity against MDCK cells assessed as alterations in normal cell morphology measured after 3 to 6 days by microscopic analysis; type: cell-based, Canis lupus familiaris; settings: dog
Summary of the method: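 Uninfected MDCK cultures in FCS-free Ultra MDCK medium with trypsin received five-fold compound dilutions (up to […]) for 3–6 days at 35 °C. Microscopy scored morphology, and MCC was taken as the lowest concentration causing minimal rounding, shrinking or lysis.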

[20] = tested on: MDCK; assay: Cytotoxicity against MDCK cells assessed as reduction in cell viability measured after 3 to 6 days by MTS assay; type: cell-based, Canis lupus familiaris; settings: dog
Summary of the method: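 Mock-infected MDCK plates were run in parallel (FCS-free Ultra MDCK medium with TPCK-trypsin) with serial five-fold dilutions up to […], 35 °C for 3–6 days. CC50 was interpolated from semi-log dose-response curves; mean of two or three experiments.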

Structure (SMILES) | Activity [1] | pEC50 [2] | Activity [3] | pEC50 [4] | Activity [5] | Activity [6] | Activity [7] | Activity [8] | Activity [9] | Activity [10] | Activity [11] | Activity [12] | Activity [13] | pEC50 [14] | Activity [15] | Activity [16] | MCC [17] | Activity [18] | MCC [19] | CC50 [20]
CCCN1C(N)=NC(N)=NC12CCN(S(=O)(=O)CCC)CC2 | inactive | < 4.00 | inactive | < 4.00 | inactive | Non-Toxic | inactive | inactive | inactive | inactive | inactive | inactive | inactive | < 4.00 | inactive | inactive | > 100 µM | inactive | > 100 µM | > 100 µM
NC1=NC2(CCN(C(=O)C3CCC3)CC2)N(c2cccc(Cl)c2)C(N)=N1 | inactive | 4.46 | inactive | 5.11 | inactive | Non-Toxic | inactive | inactive | inactive | inactive | inactive | inactive | inactive | < 4.00 | inactive | inactive | > 100 µM | inactive | ≥ 20 µM | > 100 µM
COCCN1C(N)=NC(N)=NC12CCN(S(=O)(=O)c1ccccc1)CC2 | inactive | < 4.00 | inactive | < 4.00 | inactive | Non-Toxic | inactive | inactive | inactive | inactive | inactive | inactive | inactive | < 4.00 | inactive | inactive | > 100 µM | inactive | > 100 µM | > 100 µM
Cl.NC1=NC2(CCCN(Cc3ccccc3)C2)N(c2ccccc2)C(N)=N1 (stereo not given) | inactive | < 4.00 | inactive | < 4.00 | inactive | Non-Toxic | inactive | inactive | inactive | inactive | inactive | inactive | inactive | < 4.00 | inactive | inactive | > 100 µM | inactive | > 100 µM | > 100 µM
COc1cccc(N2C(N)=NC(N)=NC23CCN(C(=O)c2ccc(C(F)(F)F)cc2C)CC3)c1 | inactive | < 4.00 | inactive | < 4.00 | inactive | Non-Toxic | inactive | inactive | inactive | inactive | inactive | inactive | inactive | < 4.00 | inactive | inactive | > 100 µM | inactive | > 100 µM | > 100 µM
CCCN1C(N)=NC(N)=NC12CCN(C(=O)NCCC(=O)OCC)CC2 | inactive | < 4.00 | inactive | < 4.00 | inactive | Non-Toxic | inactive | inactive | inactive | inactive | inactive | inactive | inactive | < 4.00 | inactive | inactive | > 100 µM | inactive | > 100 µM | > 100 µM
CCCN1C(N)=NC(N)=NC12CCN(C(=O)C1CC1)CC2 | inactive | < 4.00 | inactive | < 4.00 | inactive | Non-Toxic | inactive | inactive | inactive | inactive | inactive | inactive | inactive | < 4.00 | inactive | inactive | > 100 µM | inactive | > 100 µM | > 100 µM
COCCN1C(N)=NC(N)=NC12CCN(C(=O)Nc1ccc(OC)cc1)CC2 | inactive | < 4.00 | inactive | < 4.00 | inactive | Non-Toxic | inactive | inactive | inactive | inactive | inactive | inactive | inactive | < 4.00 | inactive | inactive | > 100 µM | inactive | > 100 µM | > 100 µM
NC1=NC2(CCNCC2)N(c2cccc(Cl)c2)C(N)=N1 | inactive | < 4.00 | inactive | < 4.00 | inactive | Non-Toxic | inactive | inactive | inactive | inactive | inactive | inactive | inactive | < 4.00 | inactive | inactive | > 100 µM | inactive | > 100 µM | > 100 µM
Cl.NC1=NC2(CCCN(Cc3ccccc3)C2)N(c2ccc(Cl)cc2)C(N)=N1 (stereo not given) | inactive | < 4.00 | inactive | < 4.00 | inactive | Non-Toxic | inactive | inactive | inactive | inactive | inactive | inactive | inactive | < 4.00 | inactive | inactive | 100 µM | inactive | 100 µM | 45 µM
